Calls of active or inactive are those of the source. No cut-off for these calls is given here.
Assays:
HD-MB03 [1] = assay: Antitumor activity against human HD-MB03 cells xenografted in female athymic (nu/nu) mouse assessed as reduction in tumor volume at 50 mg/kg, ip measured form days 4 to 14 days relative to untreated control; format: functional, organism-based; settings: time 4-14 day
Outline: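 Female athymic nu/nu mice, 4 weeks old, received 2 × 10^7 HD-MB3 cells in Matrigel subcutaneously in the left flank. At 150–200 mm3 they were randomised, n=7 per group, to JQ1 50 mg/kg ip daily or vehicle for 28 days or until tumours exceeded 1000 mm3. Calipers were used, with volume = (breadth × length × height)/2. Time to 1000 mm3 was analysed by Kaplan-Meier.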

ONS-76 [2] = assay: Induction of apoptosis in human ONS-76 cells assessed as increase in population of cells in G1 phase at 500 nM incubated for 72 hrs by ELISA; format: functional, cell-based
D283 Med [3] = assay: Anti-proliferative activity against human D283 cells assessed as reduction in cell viability incubated for 48 hrs by MTT assay; format: functional, cell-based
Outline: (§1)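 Cells seeded in triplicate at 2 × 10^3 per well and allowed to adhere for 24h. JQ1 was given as serial dilutions in full medium, 1nM-6µM, from a 10 mM DMSO stock. Viability was read by MTT at each time point and IC50 derived from dose-response curves. Culture media were RPMI 1640/10% FCS for HD-MB3 (plus 1% NEAA), ONS-76, Daoy and UW-228, and EMEM/10% FCS for D-283 and D-341.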

D283 Med [4] = assay: Induction of apoptosis in human D283 cells assessed as increase in population of cells in sub-G1 phase at 500 nM incubated for 72 hrs by flow cytometry; format: functional, cell-based
Outline: (§2)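 Cells were cultured with 500 nM JQ1 or DMSO control, trypsinised and washed 3 times in PBS. DNA was stained with propidium iodide for 15 min and DNA content analysed by flow cytometry to give G1 and sub-G1 fractions.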

[5] = target: Bromodomain-containing protein 4 (Homo sapiens) (UniProt O60885); settings: HD-MB03, dose 500.0 nM, time 6-24 hrs
D283 Med [6] = assay: Induction of apoptosis in human D283 cells assessed as increase in population of cells in G1 phase at 500 nM incubated for 72 hrs by flow cytometry; format: functional, cell-based; outline: as §2
UW228 [7] = assay: Induction of senescence in human UW228 cells assessed as increase in population of cells in G1 phase at 500 nM incubated for 72 hrs by fluorometric SA-beta-gal activity assay; format: functional, cell-based
Outline: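 Senescence read as fluorometric SA-β-gal activity. Cells seeded 2 × 10^3 per well in triplicate and allowed 24h to adhere, then exposed to 500 nM JQ1 or DMSO control for 72h. Assayed per kit protocol. Experiments repeated at least 3 times.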

[8] = target: Bromodomain-containing protein 4 (Homo sapiens) (UniProt O60885); settings: HD-MB03, dose 500.0 nM, time 12.0 hrs
[9] = target: Bromodomain-containing protein 4 (Homo sapiens) (UniProt O60885); settings: UW228, dose 500.0 nM, time 72.0 hrs
HD-MB03 [10] = assay: Inhibition of BRD4 female athymic (nu/nu) mouse xenografted with human HD-MB03 cells as reduction in MYC mRNA expression in tumor at 50 mg/kg, ip administered at 0, 12, 24 and 36 hrs over 2-day course by RT-PCR analysis; format: functional, organism-based
Outline: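 Same flank HD-MB3 xenografts in female nu/nu mice. Given 4 i.p. doses of JQ1 50 mg/kg (or DMSO) at 0, 12, 24 and 36h; tumours excised 4h after the last dose and snap-frozen. MYC measured by RT-PCR (mean ± S.D.) or western blot with β-actin loading control, 3 tumours per group.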

ONS-76 [11] = assay: Induction of apoptosis in human ONS-76 cells assessed as increase in population of cells in sub-G1 phase at 500 nM incubated for 72 hrs by flow cytometry; format: functional, cell-based
Outline: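 PI flow cytometry: cells seeded in triplicate, adhered 24h, then exposed to 500 nM JQ1 or DMSO control (methods give 48h culture, legend gives 72h). Harvested by trypsin, washed 3 times in PBS, stained with propidium iodide 15 min, DNA content read by flow cytometry. Sub-G1 fraction taken as apoptotic. Experiments repeated at least 3 times.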

ONS-76 [12] = assay: Anti-proliferative activity against human ONS-76 cells assessed as reduction in cell viability incubated for 48 hrs by MTT assay; format: functional, cell-based; settings: ONS-76, 48 h; outline: as §1
UW228 [13] = assay: Induction of apoptosis in human UW228 cells assessed as increase in population of cells in sub-G1 phase at 500 nM incubated for 72 hrs by ELISA; format: functional, cell-based
Outline: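 Cell death ELISA on ONS-76 or UW-228 cells seeded 2 × 10^3 per well in triplicate and allowed 24h to adhere. Treated with 500 nM JQ1 or DMSO for 72h, then apoptotic cell death measured by Cell Death Detection ELISA per kit protocol. Experiments repeated at least 3 times.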

ONS-76 [14] = assay: Anti-proliferative activity against human ONS-76 cells assessed as reduction in cell viability incubated for 72 hrs by MTT assay; format: functional, cell-based; settings: ONS-76, 72 h; outline: as §1
D341 cell line [15] = assay: Anti-proliferative activity against human D341 cells assessed as reduction in cell viability incubated for 72 hrs by MTT assay; format: functional, cell-based; settings: D341, 72 h; outline: as §1
D341 cell line [16] = assay: Induction of apoptosis in human D341 cells assessed as increase in population of cells in sub-G1 phase at 500 nM incubated for 72 hrs by ELISA; format: functional, cell-based
[17] = target: Bromodomain-containing protein 4 (Homo sapiens) (UniProt O60885); settings: UW228, dose 500.0 nM, time 24.0 hrs
HD-MB03 [18] = assay: Induction of apoptosis in female athymic (nu/nu) mouse xenografted with human HD-MB03 cells as increase in expression of cleaved caspase 3 in tumor at 50 mg/kg, ip administered at 0, 12, 24 and 36 hrs over 2-day course by immunohistochemistry; format: functional, organism-based
Outline: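 Nu/nu mice bearing subcutaneous HD-MB3 tumours received JQ1 50 mg/kg ip or DMSO at 0, 12, 24 and 36 h and were killed 4 h after the last dose, 3 tumours per group. Formalin-fixed 5µm sections underwent pH 6.0 antigen retrieval for 20 min at 100°C, then cleaved caspase 3 immunostaining (1:200) with quantification of positive cells.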

[19] = target: Bromodomain-containing protein 4 (Homo sapiens) (UniProt O60885); settings: D283 Med, dose 500.0 nM, time 72.0 hrs
[20] = target: Bromodomain-containing protein 4 (Homo sapiens) (UniProt O60885); settings: HD-MB03, dose 500.0 nM, time 96.0 hrs
UW228 [21] = assay: Induction of apoptosis in human UW228 cells assessed as increase in population of cells in G1 phase at 500 nM incubated for 72 hrs by flow cytometry; format: functional, cell-based
HD-MB03 [22] = assay: Anti-proliferative activity against human HD-MB03 cells assessed as reduction in cell viability incubated for 120 hrs by MTT assay; format: functional, cell-based; settings: HD-MB03, 120 h; outline: as §1

## Cc1sc2c(c1C)C(c1ccc(Cl)cc1)=N[C@@H](CC(=O)OC(C)(C)C)c1nnc(C)n1-2
HD-MB03 [1]
  Activity: Active
ONS-76 [2]
  Activity: Active
D283 Med [3]
  IC50: > 1000 nM
D283 Med [4]
  Activity: Active
[5]
  inhibition: Active
D283 Med [6]
  Activity: Active
UW228 [7]
  Activity: Active
[8]
  inhibition: Active
[9]
  inhibition: Active
HD-MB03 [10]
  inhibition: Active
ONS-76 [11]
  Activity: Active
ONS-76 [12]
  IC50: 172 nM
UW228 [13]
  Activity: Active
ONS-76 [14]
  IC50: 87 nM
D341 cell line [15]
  IC50: 244 nM
D341 cell line [16]
  Activity: Active
[17]
  inhibition: Active
HD-MB03 [18]
  Activity: Active
[19]
  inhibition: Active
[20]
  inhibition: inactive
UW228 [21]
  Activity: Active
HD-MB03 [22]
  IC50: 153 nM
